Results taken from ChEMBL document CHEMBL5346889, “Discovery of 4-oxo-N-phenyl-1,4-dihydroquinoline-3-carboxamide derivatives as novel anti-inflammatory agents for the treatment of acute lung injury and sepsis” (Eur J Med Chem, 2023).
Activity calls are given as the source filed them. The calls are words filed in the database; no cut-off is given here.

Assays:
[1] = test system: J774.A1; test: Antiinflammatory activity in LPS-induced mouse J774.A1 cells assessed as inhibition of LPS-induced TNF-alpha transcription preincubated for 0.5 hrs followed by LPS stimulation for 6 hrs by RT-qPCR method; type: functional, cell-based; conditions: dose 5-10 µM, time 6.5 hrs
Method in brief: (§1)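 J774A.1 or THP-1 cells pretreated 0.5 h at 10 or 5 μM, then LPS 0.5 μg/mL for 6 h. TRIzol RNA; IL-6, TNF-α and IL-1β transcripts by RT-qPCR, normalized to β-actin and control; 3 independent experiments, mean ± SEM.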

[2] = test system: THP-1; test: Antiinflammatory activity in LPS-induced human THP-1 cells assessed as inhibition of LPS-induced TNF-alpha transcription preincubated for 0.5 hrs followed by LPS stimulation for 6 hrs by RT-qPCR method; type: functional, cell-based; conditions: dose 5-10 µM, time 6.5 hrs; method in brief: as §1
[3] = test system: J774.A1; test: Antiinflammatory activity in LPS-induced mouse J774.A1 cells assessed as inhibition of LPS-induced IL-1 beta transcription preincubated for 0.5 hrs followed by LPS stimulation for 6 hrs by RT-qPCR method; type: functional, cell-based; conditions: dose 5-10 µM, time 6.5 hrs; method in brief: as §1
[4] = test system: THP-1; test: Antiinflammatory activity in LPS-induced human THP-1 cells assessed as inhibition of LPS-induced IL-6 release preincubated for 30 mins followed by LPS stimulation for 24 hrs by ELISA method; type: functional, cell-based
Method in brief: (§2)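 THP-1 or LX-2 cells in DMEM with 10% FBS, 37 °C, 5% CO2. Pretreated 30 min at 10, 5, 2.5 or 1.25 μM, then LPS 0.5 μg/mL for 24 h. IL-6 and TNF-α in medium measured by ELISA, normalized to lysate total protein; mean ± SEM of 3 independent experiments.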

[5] = test system: Mus musculus; test: Antiinflammatory activity in LPS-induced C57/BL6 mouse acute lung injury model assessed as decrease in TNF-alpha level in serum at 20 mg/kg via oral gavage preincubated for 30 mins followed by LPS stimulation for 6 hrs by ELISA; conditions: time 6.5 hrs
[6] = test system: J774.A1; test: Antiinflammatory activity in LPS-induced mouse J774.A1 cells assessed as inhibition of LPS-induced IL-6 release at 10 uM preincubated for 30 mins followed by LPS stimulation for 24 hrs by ELISA method; type: functional; conditions: time 24.5 hrs
Method in brief: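 J774A.1 macrophages pretreated 30 min at 10 μM, then challenged with LPS 0.5 μg/mL for 24 h at 37 °C, 5% CO2. Medium IL-6 and TNF-α measured by ELISA, normalized to total lysate protein.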

[7] = test system: Mus musculus; test: Antiinflammatory activity in LPS-induced C57/BL6 mouse acute lung injury model assessed as decrease in IL-6 level in BALF at 20 mg/kg via oral gavage preincubated for 30 mins followed by LPS stimulation for 6 hrs by ELISA; conditions: time 6.5 hrs
[8] = test system: Mus musculus; test: Protection against LPS-induced sepsis in C57/BL6 mouse model assessed as reduction of obvious white pulp in spleen at 20 mg/kg, po preincubated with compound followed by LPS stimulation for 1 hr by H and E staining based analysis; type: functional, organism-based
Method in brief: (§3)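 Mice given 20 mg/kg orally, then intraperitoneal LPS 20 mg/kg 1 h later; n = 12 per group. Kidney, liver, heart and spleen weighed; spleen sections H&E-stained for histology.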

[9] = Cmax in rat at 10 mg/kg, po; type: ADME, organism-based; set-up: dose 10 mg/kg, route po; conditions: in vivo
Method in brief: (§4)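 Rats dosed intravenously at 1 mg/kg or orally at 10 mg/kg; plasma pharmacokinetic parameters AUC(0-t), Tmax, T1/2, Cmax and oral bioavailability F derived from the two routes.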

[10] = test system: Mus musculus; test: Antiinflammatory activity in LPS-induced C57/BL6 mouse acute lung injury model assessed as decrease in TNF-alpha expression level at 20 mg/kg via oral gavage preincubated for 30 mins followed by LPS stimulation for 6 hrs by RT-qPCR method; type: functional, organism-based; conditions: time 6.5 hrs
Method in brief: (§5)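 Male C57BL/6 mice, six weeks old, n = 8 per group. Dosed 20 mg/kg orally 30 min before intratracheal LPS 5 mg/kg; dexamethasone 20 mg/kg as comparator. Lung tissue collected 6 h after LPS. RNA extracted with TRIzol; IL-6 and TNF-α transcripts by RT-qPCR, normalized to β-actin; n = 5 mice per group, mean ± SEM.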

[11] = test system: Mus musculus; test: Protection against LPS-induced C57/BL6 mouse acute lung injury model assessed as reduction in number of neutrophils in BALF at 20 mg/kg via oral gavage preincubated for 30 mins followed by LPS stimulation for 6 hrs; type: functional, organism-based; conditions: time 6.5 hrs
Method in brief: (§6)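 Mice dosed 20 mg/kg by gavage (dexamethasone 20 mg/kg comparator), intratracheal LPS 5 mg/kg 30 min later, killed at 6 h. Right upper lobe fixed in paraformaldehyde, H&E; lung wet/dry ratio; BALF protein, total cells and neutrophils counted; n = 5 mice per group, mean ± SEM.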

[12] = test system: Mus musculus; test: Protection against LPS-induced sepsis in C57/BL6 mouse model assessed as improvement in survival rate at 20 mg/kg, po preincubated with compound followed by LPS stimulation for 1 hr and measured every 12 hrs by 6 days; type: functional, organism-based; conditions: time 6.0 day
Method in brief: (§7)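 Sepsis model in C57BL/6 mice, n = 12 per group: oral 20 mg/kg, then intraperitoneal LPS 20 mg/kg 1 h later; saline control. Survival checked every 12 h and body weight every 24 h for 6 days.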

[13] = test system: Mus musculus; test: Protection against LPS-induced sepsis in C57/BL6 mouse model assessed as reduction in spleen enlargement at 20 mg/kg, po preincubated with compound followed by LPS stimulation for 1 hr; type: functional, organism-based; method in brief: as §3
[14] = test system: Mus musculus; test: Protection against LPS-induced sepsis in C57/BL6 mouse model assessed as reduction in weight loss at 20 mg/kg, po preincubated with compound followed by LPS stimulation for 1 hr and measured every 24 hrs by 6 days; type: functional, organism-based; conditions: time 6.0 day; method in brief: as §7
[15] = test system: Mus musculus; test: Protection against LPS-induced C57/BL6 mouse acute lung injury model assessed as improvement in structural distruption of lung tissue at 20 mg/kg via oral gavage preincubated for 30 mins followed by LPS stimulation for 6 hrs; type: functional, organism-based; conditions: time 6.5 hrs; method in brief: as §6
[16] = test system: Mus musculus; test: Antiinflammatory activity in LPS-induced C57/BL6 mouse acute lung injury model assessed as decrease in IL-6 expression level at 20 mg/kg via oral gavage preincubated for 30 mins followed by LPS stimulation for 6 hrs by RT-qPCR method; type: functional, organism-based; conditions: time 6.5 hrs; method in brief: as §5
[17] = test system: LX-2; test: Antiinflammatory activity in LPS-induced human LX2 cells assessed as inhibition of LPS-induced IL-6 release preincubated for 30 mins followed by LPS stimulation for 24 hrs by ELISA method; type: functional, cell-based; method in brief: as §2
[18] = test system: Mus musculus; test: Protection against LPS-induced sepsis in C57/BL6 mouse model assessed as reduction in periarterial lymphatic sheath thickening at 20 mg/kg, po preincubated with compound followed by LPS stimulation for 1 hr by H and E staining based analysis; type: functional, organism-based; method in brief: as §3
[19] = Half life in rat at 10 mg/kg, po; type: ADME, organism-based; conditions: in vivo; method in brief: as §4
[20] = Oral bioavailability in rat at 10 mg/kg; type: ADME, organism-based; conditions: in vivo; method in brief: as §4
[21] = test system: THP-1; test: Antiinflammatory activity in LPS-induced human THP-1 cells assessed as inhibition of LPS-induced IL-6 transcription preincubated for 0.5 hrs followed by LPS stimulation for 6 hrs by RT-qPCR method; type: functional, cell-based; conditions: dose 5-10 µM, time 6.5 hrs; method in brief: as §1

Compound: COc1cc2nccc(Oc3ccc(NC(=O)c4cn(-c5ccccc5)c5ccccc5c4=O)cc3)c2cc1OC
- inhibition [1]: Dose-Dependent Effect
- inhibition [2]: Dose-Dependent Effect
- inhibition [3]: Dose-Dependent Effect
- IC50 [4]: 1330 nM
- Activity [5]: Active
- inhibition at 10 µM [6]: 75%
- Activity [7]: Active
- Activity [8]: Active
- Cmax [9]: 1680 ng/mL
- Activity [10]: Active
- Activity [11]: Active
- Activity [12]: Active
- Activity [13]: Active
- Activity [14]: Active
- Activity [15]: Active
- Activity [16]: Active
- IC50 [17]: 2620 nM
- Activity [18]: Active
- half-life [19]: 708 min
- bioavailability [20]: 36.3%
- inhibition [21]: Dose-Dependent Effect
